# Measurements taken from ChEMBL document CHEMBL1629542, “Epigallocatechin gallate inactivates clinical isolates of herpes simplex virus” (Antimicrob Agents Chemother, 2008).
# The source made the active and inactive calls. The calls are words filed in the database; no cut-off is given here.
# Columns and labels:
# Human alphaherpesvirus 1 [1] = assay: Antiviral activity against Human herpesvirus 1 isolate P42 infected in African green monkey vero cells assessed as reduction in viral titer at 100 uM; assay type: functional, organism-based
# In short: (§1)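 Laboratory HSV-1 F1 or patient-swab HSV-1 isolates were prepared as clarified Vero supernatants. They were incubated 1 h with a range of EGCG concentrations in RPMI 1640/1% FCS at pH 7.4. Titres were determined on Vero cells by 5-day CPE endpoint (Reed-Muench). IC99 was read graphically as 99% titre drop from untreated; mean ± SD, three experiments.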
# Human alphaherpesvirus 1 [2] = assay: Antiviral activity against Human herpesvirus 1 isolate P56 infected in African green monkey vero cells assessed as reduction in viral titer at 100 uM; assay type: functional, organism-based; in short: as §1
# Human alphaherpesvirus 2 [3] = assay: Antiviral activity against Human herpesvirus 2 isolate P22 infected in African green monkey CV1 cells assessed as log reduction in viral titer at 100 uM within 10 mins; assay type: functional, CV-1
# In short: (§2)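 Time course: clarified CV-1 supernatant of HSV-2 (clinical isolates or strain 333) was exposed to 100 μM EGCG for increasing times. It was then titrated by tenfold dilution on CV-1 cells, three wells per dilution, for 5 days at 37°C with CPE read-out. Reed-Muench TCID50 was compared with the untreated titer. Mean of three separate experiments.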
# Human alphaherpesvirus 2 [4] = assay: Antiviral activity against Human herpesvirus 2 isolate P2 infected in African green monkey CV1 cells assessed as log reduction in viral titer at 100 uM within 20 mins; assay type: functional, CV-1; in short: as §2
# Human alphaherpesvirus 2 [5] = assay: Antiviral activity against Human herpesvirus 2 isolate P11 infected in African green monkey CV1 cells assessed as log reduction in viral titer at 100 uM within 20 mins; assay type: functional, CV-1
# In short: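 HSV-2 clinical isolates from clarified CV-1 supernatants were held with 100 μM EGCG for timed intervals, from 10 min onward. Surviving virus was titrated on CV-1 cells by 10-fold dilution and 5-day CPE scoring, with TCID50 by Reed-Muench. Values are mean ± SD, three experiments.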
# Human alphaherpesvirus 2 [6] = assay: Antiviral activity against Human herpesvirus 2 isolate P22 infected in African green monkey CV1 cells assessed as log reduction in viral titer at 100 uM within 20 mins; assay type: functional, CV-1; in short: as §2
# Human alphaherpesvirus 2 [7] = assay: Antiviral activity against Human herpesvirus 2 isolate P47 infected in African green monkey CV1 cells assessed as log reduction in viral titer at 100 uM within 20 mins; assay type: functional, CV-1; in short: as §2
# Human alphaherpesvirus 1 [8] = assay: Antiviral activity against Human herpesvirus 1 isolate P15 infected in African green monkey vero cells assessed as log reduction in viral titer at 100 uM after 40 to 60 mins; assay type: functional
# In short: (§3)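 In the time course, HSV-1 clinical isolates (clarified Vero supernatants) were exposed to 100 μM EGCG for varying times up to 60 min. Residual infectivity was then titrated on Vero cells by 5-day CPE endpoint with Reed-Muench calculation. Mean ± SD of three separate experiments.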
# Human alphaherpesvirus 1 [9] = assay: Antiviral activity against Human herpesvirus 1 isolate P42 infected in African green monkey vero cells assessed as log reduction in viral titer at 100 uM after 40 to 60 mins; assay type: functional; in short: as §3
# Human alphaherpesvirus 1 [10] = assay: Antiviral activity against Human herpesvirus 1 isolate P15 infected in African green monkey vero cells assessed as log reduction in viral titer at 100 uM after 30 mins; assay type: functional; in short: as §3
# Human alphaherpesvirus 1 [11] = assay: Antiviral activity against Human herpesvirus 1 isolate P56 infected in African green monkey vero cells assessed as log reduction in viral titer at 100 uM within 10 mins; assay type: functional; in short: as §3
# Human alphaherpesvirus 1 [12] = assay: Antiviral activity against Human herpesvirus 1 isolate P32 infected in African green monkey vero cells assessed as log reduction in viral titer at 100 uM within 20 mins; assay type: functional; in short: as §3
# Human alphaherpesvirus 1 [13] = assay: Antiviral activity against Human herpesvirus 1 isolate P15 infected in African green monkey vero cells assessed as reduction in viral titer; assay type: functional, organism-based; details: Human alphaherpesvirus 1, isolate P15, Vero; in short: as §1
# Human alphaherpesvirus 1 [14] = assay: Antiviral activity against Human herpesvirus 1 isolate P25 infected in African green monkey vero cells assessed as reduction in viral titer; assay type: functional, organism-based; details: Human alphaherpesvirus 1, isolate P25, Vero; in short: as §1
# Human alphaherpesvirus 1 [15] = assay: Antiviral activity against Human herpesvirus 1 isolate P32 infected in African green monkey vero cells assessed as reduction in viral titer; assay type: functional, organism-based; details: Human alphaherpesvirus 1, isolate P32, Vero; in short: as §1
# Human alphaherpesvirus 1 [16] = assay: Antiviral activity against Human herpesvirus 1 isolate P42 infected in African green monkey vero cells assessed as log reduction in viral titer at 50 uM; assay type: functional; in short: as §1
# Human alphaherpesvirus 1 [17] = assay: Antiviral activity against Human herpesvirus 1 isolate P56 infected in African green monkey vero cells assessed as log reduction in viral titer at 50 uM; assay type: functional; in short: as §1
# Human alphaherpesvirus 1 [18] = assay: Antiviral activity against Human herpesvirus 1 isolate P32 infected in African green monkey vero cells assessed as reduction in viral titer at 100 uM; assay type: functional, organism-based; in short: as §1
# Human alphaherpesvirus 1 [19] = assay: Antiviral activity against Human herpesvirus 1 isolate P38 infected in African green monkey vero cells assessed as reduction in viral titer at 100 uM; assay type: functional, organism-based; in short: as §1
# Human alphaherpesvirus 2 [20] = assay: Antiviral activity against Human herpesvirus 2 isolate P27 infected in African green monkey CV1 cells assessed as log reduction in viral titer at 12.5 uM; assay type: functional, CV-1
# In short: (§4)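 HSV-2 (clinical swab isolates or strain 333) was grown in CV-1 cells and used as clarified supernatant. Virus was exposed to graded EGCG for 1 h in RPMI 1640 with 1% FCS, pH 7.4. Tenfold dilutions were titrated on CV-1 cells, three wells each, 5 days at 37°C, scoring CPE. TCID50 was calculated by Reed-Muench. IC99 was read graphically as 99% titer drop from the zero-concentration titer. Mean of three experiments.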
# Human alphaherpesvirus 2 [21] = assay: Antiviral activity against Human herpesvirus 2 strain 333 strain 333 infected in African green monkey CV-1 cells; assay type: functional, cell-based; details: Human alphaherpesvirus 2, strain 333, CV-1; in short: as §4
# Human alphaherpesvirus 2 [22] = assay: Antiviral activity against Human herpesvirus 2 isolate P11 infected in African green monkey CV1 cells; assay type: functional, organism-based; details: Human alphaherpesvirus 2, isolate P11, CV-1
# In short: (§5)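 HSV-2 patient-swab isolates were grown as clarified CV-1 supernatants and incubated 1 h with a range of EGCG concentrations (RPMI 1640/1% FCS, pH 7.4). They were titrated on CV-1 cells from 10-fold dilutions by 5-day CPE at 37°C, with Reed-Muench TCID50. IC99 was derived graphically as 99% reduction from zero-drug titre; mean ± SD, three experiments.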
# Human alphaherpesvirus 2 [23] = assay: Antiviral activity against Human herpesvirus 2 isolate P12 infected in African green monkey CV1 cells; assay type: functional, organism-based; details: Human alphaherpesvirus 2, isolate P12, CV-1; in short: as §5
# Human alphaherpesvirus 2 [24] = assay: Antiviral activity against Human herpesvirus 2 isolate P22 infected in African green monkey CV1 cells; assay type: functional, organism-based; details: Human alphaherpesvirus 2, isolate P22, CV-1; in short: as §4
# Human alphaherpesvirus 2 [25] = assay: Antiviral activity against Human herpesvirus 2 isolate P27 infected in African green monkey CV1 cells; assay type: functional, organism-based; details: Human alphaherpesvirus 2, isolate P27, CV-1; in short: as §4
# Human alphaherpesvirus 2 [26] = assay: Antiviral activity against Human herpesvirus 2 isolate P12 infected in African green monkey CV1 cells assessed as log reduction viral titer at 50 uM; assay type: functional, CV-1; in short: as §5
# Human alphaherpesvirus 2 [27] = assay: Antiviral activity against Human herpesvirus 2 strain 333 infected in African green monkey CV1 cells assessed as log reduction viral titer at 12.5 ug/ml; assay type: functional, CV-1; in short: as §4
# Human alphaherpesvirus 2 [28] = assay: Antiviral activity against Human herpesvirus 2 isolate P2 infected in African green monkey CV1 cells assessed as log reduction viral titer at 12.5 ug/ml; assay type: functional, CV-1; in short: as §4
# Human alphaherpesvirus 1 [29] = assay: Antiviral activity against Human herpesvirus 1 isolate P25 infected in African green monkey vero cells assessed as log reduction in viral titer at 50 uM; assay type: functional; in short: as §1
# Human alphaherpesvirus 1 [30] = assay: Antiviral activity against Human herpesvirus 1 isolate P38 infected in African green monkey vero cells assessed as log reduction in viral titer at 50 uM; assay type: functional; in short: as §1
structure (smiles),measurement,setting,value
O=C(O[C@@H]1Cc2c(O)cc(O)cc2O[C@@H]1c1cc(O)c(O)c(O)c1)c1cc(O)c(O)c(O)c1 [EPIGALOCATECHIN GALLATE],Activity,Human alphaherpesvirus 1 [1],Active
same,Activity,Human alphaherpesvirus 1 [2],Active
same,FC,Human alphaherpesvirus 2 [3],2
same,FC,Human alphaherpesvirus 2 [4],3
same,FC,Human alphaherpesvirus 2 [5],3
same,FC,Human alphaherpesvirus 2 [6],3
same,FC,Human alphaherpesvirus 2 [7],3
same,FC,Human alphaherpesvirus 1 [8],3
same,FC,Human alphaherpesvirus 1 [9],3
same,FC,Human alphaherpesvirus 1 [10],2
same,FC,Human alphaherpesvirus 1 [11],2
same,FC,Human alphaherpesvirus 1 [12],3
same,IC99,Human alphaherpesvirus 1 [13],48.4 µM
same,IC99,Human alphaherpesvirus 1 [14],45.4 µM
same,IC99,Human alphaherpesvirus 1 [15],16 µM
same,FC,Human alphaherpesvirus 1 [16],2
same,FC,Human alphaherpesvirus 1 [17],2
same,Activity,Human alphaherpesvirus 1 [18],Active
same,Activity,Human alphaherpesvirus 1 [19],Active
same,FC,Human alphaherpesvirus 2 [20],>=2
same,IC99,Human alphaherpesvirus 2 [21],25 µM
same,IC99,Human alphaherpesvirus 2 [22],12.5 µM
same,IC99,Human alphaherpesvirus 2 [23],12.5 µM
same,IC99,Human alphaherpesvirus 2 [24],12.5 µM
same,IC99,Human alphaherpesvirus 2 [25],12.1 µM
same,FC,Human alphaherpesvirus 2 [26],>4
same,FC,Human alphaherpesvirus 2 [27],0.56
same,FC,Human alphaherpesvirus 2 [28],3.15
same,FC,Human alphaherpesvirus 1 [29],2
same,FC,Human alphaherpesvirus 1 [30],2
